# From ChEMBL document CHEMBL3232759, “Hepatoprotective effects of triterpenoids from Ganoderma cochlear” (J Nat Prod, 2014)
# Assays:
# [1] = Cytotoxicity against human HepG2 cells after 96 hrs by MTT assay; assay type: cell-based; conditions: read-out: MTD
# Procedure, shortened: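 HepG2 cells seeded at 1 × 10^4 cells/well in MEM + 10% FBS, 24 h at 37 °C. Compounds diluted from DMSO stocks into MEM with 2% FBS (6.25, 12.5, 25, 50, 100, 200, 400 μM), DMSO kept below 1% (v/v). Added to monolayer; MTT read at OD570 after 96 h. % inhibition vs DMSO control; maximum nontoxic concentration determined.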
# HepG2 [2] = assay: Hepatoprotective activity against H2O2-induced human HepG2 cells assessed as reduction in AST level at 15.5 uM after 24 hrs (reference value: 32.36 +/- 0.79 U/L); assay type: functional
# Procedure, shortened: (§1)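 HepG2 cells in log phase seeded at 1 × 10^4 cells/well and held 24 h at 37 °C. Exposed to 3.2 mM H2O2 for 2 h at 37 °C, then to test compound in medium with DMSO for 24 h. ALT or AST read directly in the supernatant. Controls: DMSO-only cells and H2O2-only model. Test concentrations kept within each compound's MTT-determined maximum nontoxic level. Mean ± SD, n = 3; paired-sample test.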
# HepG2 [3] = assay: Hepatoprotective activity against H2O2-induced human HepG2 cells assessed as reduction in ALT level at 15.5 uM after 24 hrs (reference value: 23.22 +/- 1.22 U/L); assay type: functional; procedure, shortened: as §1
# HepG2 [4] = assay: Hepatoprotective activity against H2O2-induced human HepG2 cells assessed as reduction in AST level at 7.75 uM after 24 hrs (reference value: 32.36 +/- 0.79 U/L); assay type: functional; procedure, shortened: as §1
# HepG2 [5] = assay: Hepatoprotective activity against H2O2-induced human HepG2 cells assessed as reduction in ALT level at 7.75 uM after 24 hrs (reference value: 23.22 +/- 1.22 U/L); assay type: functional; procedure, shortened: as §1
# HepG2 [6] = assay: Hepatoprotective activity against H2O2-induced human HepG2 cells assessed as reduction in AST level at 3.88 uM after 24 hrs (reference value: 32.36 +/- 0.79 U/L); assay type: functional; procedure, shortened: as §1
# HepG2 [7] = assay: Hepatoprotective activity against H2O2-induced human HepG2 cells assessed as reduction in ALT level at 3.88 uM after 24 hrs (reference value: 23.22 +/- 1.22 U/L); assay type: functional; procedure, shortened: as §1
# HepG2 [8] = assay: Hepatoprotective activity against H2O2-induced human HepG2 cells assessed as reduction in AST level at 59.90 uM after 24 hrs (reference value: 32.36 +/- 0.79 U/L); assay type: functional; procedure, shortened: as §1
# HepG2 [9] = assay: Hepatoprotective activity against H2O2-induced human HepG2 cells assessed as reduction in AST level at 29.95 uM after 24 hrs (reference value: 32.36 +/- 0.79 U/L); assay type: functional; procedure, shortened: as §1
# HepG2 [10] = assay: Hepatoprotective activity against H2O2-induced human HepG2 cells assessed as reduction in ALT level at 29.95 uM after 24 hrs (reference value: 23.22 +/- 1.22 U/L); assay type: functional; procedure, shortened: as §1
# HepG2 [11] = assay: Hepatoprotective activity against H2O2-induced human HepG2 cells assessed as reduction in ALT level at 59.90 uM after 24 hrs (reference value: 23.22 +/- 1.22 U/L); assay type: functional; procedure, shortened: as §1
# HepG2 [12] = assay: Hepatoprotective activity against H2O2-induced human HepG2 cells assessed as reduction in ALT level at 14.98 uM after 24 hrs (reference value: 23.22 +/- 1.22 U/L); assay type: functional; procedure, shortened: as §1
# HepG2 [13] = assay: Hepatoprotective activity against H2O2-induced human HepG2 cells assessed as reduction in AST level at 14.98 uM after 24 hrs (reference value: 32.36 +/- 0.79 U/L); assay type: functional; procedure, shortened: as §1
# HepG2 [14] = assay: Hepatoprotective activity against H2O2-induced human HepG2 cells assessed as reduction in ALT level at 18.40 uM after 24 hrs (reference value: 23.22 +/- 1.22 U/L); assay type: functional; procedure, shortened: as §1
# HepG2 [15] = assay: Hepatoprotective activity against H2O2-induced human HepG2 cells assessed as reduction in AST level at 9.20 uM after 24 hrs (reference value: 32.36 +/- 0.79 U/L); assay type: functional; procedure, shortened: as §1
# HepG2 [16] = assay: Hepatoprotective activity against H2O2-induced human HepG2 cells assessed as reduction in ALT level at 4.60 uM after 24 hrs (reference value: 23.22 +/- 1.22 U/L); assay type: functional; procedure, shortened: as §1
# HepG2 [17] = assay: Hepatoprotective activity against H2O2-induced human HepG2 cells assessed as reduction in ALT level at 9.20 uM after 24 hrs (reference value: 23.22 +/- 1.22 U/L); assay type: functional; procedure, shortened: as §1
# HepG2 [18] = assay: Hepatoprotective activity against H2O2-induced human HepG2 cells assessed as reduction in AST level at 4.60 uM after 24 hrs (reference value: 32.36 +/- 0.79 U/L); assay type: functional; procedure, shortened: as §1
# HepG2 [19] = assay: Hepatoprotective activity against H2O2-induced human HepG2 cells assessed as reduction in AST level at 18.40 uM after 24 hrs (reference value: 32.36 +/- 0.79 U/L); assay type: functional; procedure, shortened: as §1
# HepG2 [20] = assay: Hepatoprotective activity against H2O2-induced human HepG2 cells assessed as reduction in ALT level at 32.85 uM after 24 hrs (reference value: 23.22 +/- 1.22 U/L); assay type: functional; procedure, shortened: as §1
# HepG2 [21] = assay: Hepatoprotective activity against H2O2-induced human HepG2 cells assessed as reduction in AST level at 16.43 uM after 24 hrs (reference value: 32.36 +/- 0.79 U/L); assay type: functional; procedure, shortened: as §1
# HepG2 [22] = assay: Hepatoprotective activity against H2O2-induced human HepG2 cells assessed as reduction in AST level at 65.70 uM after 24 hrs (reference value: 32.36 +/- 0.79 U/L); assay type: functional; procedure, shortened: as §1
# HepG2 [23] = assay: Hepatoprotective activity against H2O2-induced human HepG2 cells assessed as reduction in ALT level at 65.70 uM after 24 hrs (reference value: 23.22 +/- 1.22 U/L); assay type: functional; procedure, shortened: as §1
# HepG2 [24] = assay: Hepatoprotective activity against H2O2-induced human HepG2 cells assessed as reduction in AST level at 32.85 uM after 24 hrs (reference value: 32.36 +/- 0.79 U/L); assay type: functional; procedure, shortened: as §1
# HepG2 [25] = assay: Hepatoprotective activity against H2O2-induced human HepG2 cells assessed as reduction in ALT level at 16.43 uM after 24 hrs (reference value: 23.22 +/- 1.22 U/L); assay type: functional; procedure, shortened: as §1
smiles,measurement,setting,value
C=C(C)[C@@H]1C[C@@H]2O[C@@]1(CCC(=O)O)CC1=C2[C@]2(C)CC[C@H]([C@H](C)CCC(=O)OC)[C@@]2(C)CC1=O,MNTC at 96 h,[1],74.6 µM
C=C(C)[C@@H]1C[C@H](O)C2=C(C(=O)C[C@]3(C)[C@@H]([C@H](C)CCC(=O)O)CC[C@@]23C)[C@@]1(C)CCC(=O)OC,Activity,HepG2 [2],26.19 U/L
same,Activity,HepG2 [3],19.73 U/L
same,Activity,HepG2 [4],26.54 U/L
same,Activity,HepG2 [5],19.32 U/L
same,Activity,HepG2 [6],28.23 U/L
same,Activity,HepG2 [7],21.01 U/L
same,MNTC at 96 h,[1],18.4 µM
C=C(C)[C@@H]1C[C@H](O)C2=C(C(=O)C[C@]3(C)[C@@H]([C@H](C)CCC(=O)OC)CC[C@@]23C)[C@@]1(C)CCC(=O)O,MNTC at 96 h,[1],15.5 µM
C=C(C)[C@@H]1C[C@H](O)C2=C(C(=O)C[C@]3(C)[C@@H]([C@H](C)CCC(=O)OC)CC[C@@]23C)[C@@]1(C)CCC(=O)OC,Activity,HepG2 [8],22.11 U/L
same,Activity,HepG2 [9],26.77 U/L
same,Activity,HepG2 [10],18.51 U/L
same,Activity,HepG2 [11],17.81 U/L
same,Activity,HepG2 [12],19.32 U/L
same,Activity,HepG2 [13],28.28 U/L
same,MNTC at 96 h,[1],59.9 µM
CC(C)=CC[C@H](O)[C@@H](C)[C@H]1CC[C@@]2(C)C3=CC[C@H]4C(C)(C)[C@@H](O)CC[C@]4(C)C3=CC[C@]12C,MNTC at 96 h,[1],150 µM
C=C(C)[C@@H]1C[C@H](O)C2=C(C(=O)C[C@]3(C)[C@@H]([C@H](C)CCC(=O)O)CC[C@@]23C)[C@@]1(C)CCC(=O)O,Activity,HepG2 [14],20.84 U/L
same,Activity,HepG2 [15],23.8 U/L
same,Activity,HepG2 [16],19.61 U/L
same,Activity,HepG2 [17],20.2 U/L
same,Activity,HepG2 [18],30.38 U/L
same,Activity,HepG2 [19],20.66 U/L
same,MNTC at 96 h,[1],65.7 µM
C[C@H]1C(=O)CC[C@@H]2[C@]1(C)CC[C@H]1[C@@]2(C)CC[C@@]2(C)[C@@H]3CC(C)(C)CC[C@]3(C)CC[C@]12C [FRIEDELINE],Activity,HepG2 [20],18.27 U/L
same,Activity,HepG2 [21],29.45 U/L
same,Activity,HepG2 [22],19.09 U/L
same,Activity,HepG2 [23],16.06 U/L
same,Activity,HepG2 [24],25.43 U/L
same,Activity,HepG2 [25],18.92 U/L
same,MNTC at 96 h,[1],15 µM
